Numbered stars: 1 amine (or outer) side, 2 acyl side, 3 side chain; on linkers, the order of the positions; unused ones are H or OH. Square brackets hold non-standard residues; d marks the D form. Peptide text beside a SMILES is read from it. ξ: configuration not given here. Dmt = Cc1cc(O)cc(C)c1C[C@H](N)C(=O)O; Ethylenediamine = C(CN[*:2])N[*:1]; ξTic = O=C(O)C1Cc2ccccc2CN1
What was measured:
Rattus norvegicus [1] = organism: Rattus norvegicus; experiment: Selectivity for mu-opioid receptor over delta opiod receptor in Sprague-Dawley rat brain P2 synaptosome membrane; format: tissue-based
[2] = molecular target: Delta-type opioid receptor (Rattus norvegicus, UniProt P33533); experiment: Displacement of [3H]deltorphin 2 from delta-opioid receptor in Sprague-Dawley rat brain P2 synaptosome membrane; format: tissue-based
Delta-type opioid receptor, sequence (P33533 whole entry): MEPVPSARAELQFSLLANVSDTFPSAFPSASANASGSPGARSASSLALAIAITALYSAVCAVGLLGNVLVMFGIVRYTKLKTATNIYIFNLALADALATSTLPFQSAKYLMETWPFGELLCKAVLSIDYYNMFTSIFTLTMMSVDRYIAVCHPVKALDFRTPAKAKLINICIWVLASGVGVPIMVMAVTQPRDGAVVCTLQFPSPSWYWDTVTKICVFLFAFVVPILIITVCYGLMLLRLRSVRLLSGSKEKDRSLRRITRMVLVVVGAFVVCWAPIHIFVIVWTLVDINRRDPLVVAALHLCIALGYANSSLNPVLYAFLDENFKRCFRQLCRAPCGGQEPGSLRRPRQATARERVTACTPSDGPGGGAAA
Outline: (§1)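 Competition binding at equilibrium, 2.5 h at room temperature (23 °C), on rat brain P2 synaptosomes. Filters were soaked in 0.1% polyethylenimine and washed three times with ice-cold buffered BSA. Duplicate assays used 5-8 doses and 3-5 independent membrane preparations. Ki was derived by Cheng-Prusoff; means ± SE.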

Mu-type opioid receptor [3] = molecular target: Mu-type opioid receptor (Rattus norvegicus, UniProt P33535); experiment: Displacement of [3H]DAMGO from mu-opioid receptor in Sprague-Dawley rat brain P2 synaptosome membrane; format: tissue-based; outline: as §1
Mu-type opioid receptor (Rattus norvegicus, UniProt P33535), sequence (P33535 whole entry): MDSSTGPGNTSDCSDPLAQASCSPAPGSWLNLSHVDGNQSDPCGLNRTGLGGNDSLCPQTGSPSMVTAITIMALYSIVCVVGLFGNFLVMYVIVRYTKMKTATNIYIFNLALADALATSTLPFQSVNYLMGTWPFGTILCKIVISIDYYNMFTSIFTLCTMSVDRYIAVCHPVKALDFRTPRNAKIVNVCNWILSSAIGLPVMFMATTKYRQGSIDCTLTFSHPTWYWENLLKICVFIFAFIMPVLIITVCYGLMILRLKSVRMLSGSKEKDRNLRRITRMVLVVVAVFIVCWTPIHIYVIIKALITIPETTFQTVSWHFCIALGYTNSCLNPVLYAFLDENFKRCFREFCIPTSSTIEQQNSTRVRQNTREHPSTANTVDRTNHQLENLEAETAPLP

Mu-type opioid receptor [4] = molecular target: Mu-type opioid receptor (Cavia porcellus, UniProt P97266); experiment: Agonist activity at mu-opioid receptor in Hartley guinea pig ileum assessed as inhibition of electrically-stimulated muscle contraction; format: functional, tissue-based
Mu-type opioid receptor (Cavia porcellus, UniProt P97266), sequence (P97266 whole entry): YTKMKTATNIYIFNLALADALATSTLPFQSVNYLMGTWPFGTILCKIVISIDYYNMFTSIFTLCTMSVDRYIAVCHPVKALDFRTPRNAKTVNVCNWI
Outline: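 Myenteric plexus longitudinal muscle strips (2-3 cm) from small intestine of male Hartley guinea pigs, held in organ baths of balanced salt solution, pH 7.5. Inhibition of electrically evoked contraction was measured. IC50 (nM) was read from dose-response curves, with dermorphin as internal standard. Values are means ± SE of five or six separate assays.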

Rattus norvegicus [5] = organism: Rattus norvegicus; experiment: Selectivity for delta-opioid receptor over mu opiod receptor in Sprague-Dawley rat brain P2 synaptosome membrane; format: tissue-based

| Structure (SMILES) | Ratio Ki (Rattus norvegicus [1]) | Ki [2] [nM] | Ki (Mu-type opioid receptor [3]) [nM] | IC50 (Mu-type opioid receptor [4]) [nM] | Ratio Ki (Rattus norvegicus [5]) |
| --- | --- | --- | --- | --- | --- |
| Cc1cc(O)cc(C)c1C[C@H](N)C(=O)N1Cc2ccccc2CC1C(=O)NCCNC(=O)[C@H](Cc1ccccc1)NC(=O)[C@H](Cc1ccccc1)NC(=O)[C@@H]1CCCN1C(=O)[C@@H](N)Cc1ccc(O)cc1 (stereo partly drawn) | 1.41 | – | – | – | – |
| Cc1cc(O)cc(C)c1C[C@H](N)C(=O)N1Cc2ccccc2CC1C(=O)NCCN (stereo partly drawn) (H-[Dmt]-[ξTic]-Ethylenediamine) | – | 1.81 | 2.72 | 286 | 3.36 |
| Cc1cc(O)cc(C)c1C[C@H](N)C(=O)N1Cc2ccccc2C[C@H]1C(=O)NCCNC(=O)[C@H](Cc1ccccc1)NC(=O)[C@H](Cc1ccccc1)NC(=O)[C@@H]1CCCN1C(=O)[C@@H](N)Cc1ccc(O)cc1 | – | 1.45 | 1.03 | 25.1 | – |

— ChEMBL document CHEMBL1137499, “A new opioid designed multiple ligand derived from the micro opioid agonist endomorphin-2 and the delta opioid antagonist pharmacophore Dmt-Tic” (Bioorg Med Chem, 2007)
